Rows were chosen to be rich in hits. Some 2.5% of all compounds tested hit in one or more screens of this group.
MEKK2wt PB1 HTS: raises or lowers MEK5 binding to wildtype human MEKK2 PB1 domain; Q9Y2U5; bead flow cytometry, Alexa488-MEK5 binding to MEKK2 WT; actives lie on both sides; binding response (% of control), % at 10 µM; 1.1% of 290,000 active; AID 1531; in the data active means binding response below about 67% or above about 130%
Rce1 inh: blocks yeast Ras-converting enzyme; Q03530; yeast membranes, quenched prenylated peptide cleavage fluorescence; calls only; 0.27% of 290,000 active; AID 2563;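 active means fall in fluorescence gain of 50% or more versus controls, with final raw signal at or below 3038400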
UCH37 inh: human UCH37 deubiquitinating enzyme inhibition | Q9Y5K5 | purified proteasome/UCH37, Ub-AMC cleavage fluorescence | inhibition, % (concentration not given with the values) | 0.33% of 330,000 active;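 active means mean inhibition over replicate wells above about 20%, limit read from the data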
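Material: Human UCH37 enzyme supplied as purified proteasome complex | Schedule: 30 min compound-proteasome preincubation then 25 min substrate reaction, room temperature | Detection: AMC fluorescence from Ub-AMC cleavage, excitation 355 nm, emission 460 nm | Benchmarks: Wells without proteasome as full block, compound-free enzyme plus substrate as uninhibited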
MEKK3 PB1 HTS: modulators (inhibitors or enhancers) of MEK5 binding to human MEKK3 PB1 domain; Q99759; bead-based flow cytometry, Alexa488-MEK5 binding to MEKK3; actives lie on both sides; 0 = blocked by unlabeled MEK5, 100 = vehicle; binding response (% of control), % at 10 µM; 1.4% of 290,000 active;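 active means binding response more than 3 SD above or below the average of its plate-row segment, actives on both sides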;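 further: Alexa488 bead fluorescence after subtracting the streptavidin-only scavenger bead signal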
Target sequence (Q99759 whole entry, looked up, the tested form may be a part): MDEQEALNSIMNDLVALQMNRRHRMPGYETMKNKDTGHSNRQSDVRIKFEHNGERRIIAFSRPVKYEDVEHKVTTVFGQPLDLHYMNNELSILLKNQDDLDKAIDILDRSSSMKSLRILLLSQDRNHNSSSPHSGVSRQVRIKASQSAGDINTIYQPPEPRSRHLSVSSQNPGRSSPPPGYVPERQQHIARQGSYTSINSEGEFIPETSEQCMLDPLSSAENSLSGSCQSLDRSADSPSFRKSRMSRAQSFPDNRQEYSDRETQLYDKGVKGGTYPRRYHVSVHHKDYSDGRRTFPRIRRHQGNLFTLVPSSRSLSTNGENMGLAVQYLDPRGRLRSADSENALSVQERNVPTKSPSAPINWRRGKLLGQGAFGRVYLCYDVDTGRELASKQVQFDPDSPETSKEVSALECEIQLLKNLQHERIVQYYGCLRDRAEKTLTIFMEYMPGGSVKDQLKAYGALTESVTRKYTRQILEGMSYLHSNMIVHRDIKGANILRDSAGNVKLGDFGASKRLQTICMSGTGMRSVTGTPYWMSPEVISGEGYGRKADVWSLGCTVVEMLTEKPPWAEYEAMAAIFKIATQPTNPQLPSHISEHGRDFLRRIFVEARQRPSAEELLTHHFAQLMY
T cell modulator: T cell immune modulators affecting CD8 T cell-vesicle binding; response (vesicle binding), % at 7 µM; 2C CD8+ T cell-vesicle binding, flow cytometry; stronger effect = lower value; AID 2052; 0.068% of 330,000 active;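 active means response, share of CD8 T cells binding vesicles, and their 90th percentile fluorescence all below set limits, cut at about 80% in these data, passing the limit was not always enough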;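 further: values below 100% mean blocked vesicle binding to the CD8+ T cells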
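System: murine 2C transgenic CD8+ T lymphocytes; also added: QL9-loaded Drosophila micro-vesicles; times: binding 1.5 h at 37 °C; measured by: flow cytometry, PE anti-B7-1 (FL2) versus Alexa647 anti-CD8 (FL8), PFA-fixed; control set: Peptide-free naked vesicles (low) and QL9 vesicles with 0.7% DMSO vehicle (high)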
MEKK2 mut-MEK5: signal of MEK5 binding to mutant human MEKK2 PB1 domain; bead flow cytometry, Alexa488-MEK5 binding to MEKK2 mutant; percent response, % at 10 µM; 0.35% of 290,000 active; AID 1530; in the data active means percent response above about 24%, passing the limit was not always enough
MEKK2wt confirm: raises or lowers MEK5 binding to wildtype human MEKK2, retest. shares compounds with MEKK3 PB1 HTS. AID 1892. 2.4% of 5,900 active. binding response (% of control), % at 10 µM. bead flow cytometry, Alexa488-MEK5 binding to MEKK2 WT; actives lie on both sides; in the data active means binding response below about 16% or above about 210%; inactive means in between
MEKK2mut-MEK5: signal of MEK5 binding to mutant human MEKK2, retest; shares compounds with MEKK3 PB1 HTS; bead flow cytometry, Alexa488-MEK5 binding to MEKK2 mutant; percent response, % at 10 µM; 2% of 5,900 active; AID 1893; in the data active means percent response mostly above about 71%, no sharp cut-off; inactive means mostly below about 38%;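 further: higher means compound restores mutant binding toward wildtype level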
MEKK3-MEK5 inh: MEKK3-MEK5 PB1 inhibition, single concentration confirmation; shares compounds with MEKK3 PB1 HTS; bead flow cytometry, Alexa488-MEK5 binding to MEKK3; stronger effect = lower value; binding response (% of control), % at 10 µM; 1.8% of 5,900 active; AID 1894;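 active means binding response below 72% of control, or above a set upper limit, though filed actives all read lower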
Numbers stand for hits; i = inactive; nt = not tested or not shown; [ ] = dose if it differs, or a comment.

SMILES	MEKK2wt PB1 HTS	Rce1 inh	UCH37 inh	MEKK3 PB1 HTS	T cell modulator	MEKK2 mut-MEK5	MEKK2wt confirm	MEKK2mut-MEK5	MEKK3-MEK5 inh
CCN1CCN(c2cc(C)c3cc(NC(=O)Cc4ccc(OC)c(OC)c4)ccc3n2)CC1	i	i	i	i	i	26.0	i	i	i
O=C(Nc1ccc(N2CCOCC2)cc1)C1CCCCC1	i	i	i	82[inhibitor]	i	i	i	i	i
CCOC(=O)c1cccc(-n2c(-c3ccc(OC)cc3)nc3nc4ccccc4nc32)c1	i	i	i	134	nt	i	i	i	i
Cc1nn(Cc2cccc(C(=O)O)c2)c(C)c1[N+](=O)[O-]	i	i	i	i	i	i	nt	nt	nt
Cc1ccc2c(CC(=O)NC3CCCc4ccccc43)coc2c1 (stereo not given)	i	i	i	147	i	i	i	i	i
CC(=O)Nc1cccc(C(C)=NNC(=O)c2cccc(S(=O)(=O)N3CCOCC3)c2)c1	nt	nt	i	nt	nt	nt	nt	nt	nt
CC(C)c1c(C(=O)NN=Cc2ccc3c(c2)OCO3)nnn1-c1nonc1N	nt	nt	i	nt	nt	nt	nt	nt	nt
Cc1cc2oc3ccc(NCCCn4ccnc4)cc3c(=O)c2cc1C	i	i	i	i	i	i	nt	nt	nt
Oc1ccc2cccnc2c1	i	i	nt	i	i	i	nt	nt	nt
CCOc1ccc(C(Nc2ccc(C)cc2)P2(=O)OCCCO2)cc1 (stereo not given)	i	i	i	i	i	i	nt	nt	nt
COc1ccccc1C(=O)NN=Cc1ccc2c(c1)OCO2	nt	nt	i	nt	nt	nt	nt	nt	nt
COC(=O)c1ccc(NC(=O)CSc2nnc(COc3ccccc3)n2C)cc1	i	i	i	i	i	24	i	i	i
CCOC(=O)N1CCC(N(CCN(C)C)C(=S)Nc2cccc(C)c2)CC1	i	i	i	138	i	i	i	i	i
Oc1ccc(Cl)cc1/C=C/c1ccc2cccc(O)c2n1	i	i	i	128	nt	i	i	i	i
CC(=NNC(=O)COc1ccccc1-c1ccccc1)c1cccnc1	nt	nt	i	nt	nt	nt	nt	nt	nt
CCC/C=C1/CCCOC(C(=O)NCCNCCO)(C(F)(F)F)C1 (stereo not given)	i	i	i	71[inhibitor]	i	i	i	i	i
CN(CCCS(=O)(=O)[O-])c1ccc(/C=C/c2ccc3ccccc3[n+]2C)cc1	i	i	i	i	i	i	nt	nt	nt
CN(C)N=C1CCS(=O)(=O)c2sccc21	nt	nt	i	nt	nt	nt	nt	nt	nt
CON=C(CCC(=O)O)c1cccs1	nt	nt	i	nt	nt	nt	nt	nt	nt
CCN(Cc1ccccc1)S(=O)(=O)c1ccc(C(=O)N(CCCN(C)C)c2nc3cc4c(cc3s2)OCO4)cc1	202	i	i	i	i	39	i	i	i
O=C(CNC(=O)c1cccs1)NN=Cc1c(F)cccc1Cl	nt	nt	i	nt	nt	nt	nt	nt	nt
O=[N+]([O-])c1ccc(NC(=S)NCC(c2cccnc2)N2CCOCC2)cc1 (stereo not given)	i	i	i	i	i	i	nt	nt	nt
Cc1ccc(C=Nn2c(-c3ccco3)n[nH]c2=S)s1	nt	nt	i	nt	nt	nt	nt	nt	nt
COc1ccc(/C=C2\SC(=O)N(CCC(=O)Nc3ccccc3)C2=O)cc1OC	i	i	i	i	i	i	nt	nt	nt
C[C@H](NS(=O)(=O)c1ccc(Cl)c(Cl)c1)C(=O)OCc1cc(=O)n2cc(Br)ccc2n1	i	i	i	131	i	i	i	i	i
CN1/C(=C\C(=O)c2cncc(Br)c2)C(C)(C)c2ccccc21	i	i	i	i	i	i	nt	nt	nt
COc1ccc(N2CCN(CCCNC(=O)CN3CCN(Cc4ccccc4C)C3=O)CC2)cc1	143	i	i	i	i	i	i	i	i
CCc1cccc(C)c1NC(=S)NCC(c1cccnc1)N1CCOCC1 (stereo not given)	i	i	i	144	i	i	i	i	i

Assay outcomes as filed in PubChem BioAssay.
